Data as given in ChEMBL document CHEMBL3804827, “Synthesis, biological evaluation and structure-activity relationship of 2-styrylquinazolones as anti-tubercular agents” (Bioorg Med Chem Lett, 2016).
In brackets after ≈: the same amount, converted by molar mass.

Assays:
[1] = test system: Mycobacterium tuberculosis; assay: Antimycobacterial activity against Mycobacterium tuberculosis H37Rv ATCC 27294 after 28 days by two fold serial dilution method; assay type: functional; details: H37Rv ATCC 27294, 672 h
Outline: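 M. tuberculosis H37Rv (ATCC 27294) in vitro; MIC taken as the lowest concentration in µg/mL giving 99% growth inhibition. Determined in triplicate at pH 7.4, with standard drugs (INH, R, E, Z, Cfx) run alongside.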

[2] = test system: Staphylococcus aureus; assay: Antibacterial activity against Staphylococcus aureus NRS70 after 16 to 20 hrs by two-fold serial dilution method; assay type: functional
[3] = Selectivity index, ratio of cytotoxicity against HEK293T cells to MIC for Mycobacterium tuberculosis H37Rv ATCC 27294; assay type: toxicity, cell-based, HEK-293T; details: human, read-out: Selectivity Index
Outline: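 HEK-293T human embryonic kidney cells were exposed to 50 µg/mL and read by MTT as % inhibition. The index relates this cytotoxicity to the MIC against M. tuberculosis H37Rv ATCC 27294, defined as 99% growth inhibition.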

[4] = test system: Mycobacterium tuberculosis; assay: Antimycobacterial activity against Mycobacterium tuberculosis H37Rv ATCC 27294 after 7 days by Alamar blue assay; assay type: functional; details: H37Rv ATCC 27294, 168 h
[5] = Selectivity index, ratio of CC50 for African green monkey Vero cells to IC90 for Mycobacterium tuberculosis H37Rv ATCC 27294; assay type: toxicity, cell-based; details: read-out: Selectivity Index

Row | SMILES | MIC99 [1] [µg/mL] | selectivity ratio [3] | also measured
1 | Cc1ccc(-n2c(/C=C/c3ccccc3)nc3ccccc3c2=O)cc1 | > 25 |  | 
2 | N#Cc1ccc(/C=C/c2nc3ccccc3c(=O)n2-c2cccc(C(=O)O)c2)cc1 |  |  | MIC [2]: 2 µg/mL (≈ 5.08 µM)
3 | CSc1ccc(-n2c(/C=C/c3ccco3)nc3ccccc3c2=O)cc1 | 6.25 (≈ 17.3 µM) | > 8 | 
4 | O=c1c2ccccc2nc(/C=C/c2ccc(Cl)cc2)n1-c1ccc(Cc2ccccc2)cc1 | 3.12 (≈ 6.96 µM) |  | 
5 | CSc1ccc(-n2c(/C=C/c3cccs3)nc3ccccc3c2=O)cc1 | 6.25 (≈ 16.6 µM) | > 8 | 
6 | CSc1ccc(-n2c(/C=C/c3ccc(F)cc3)nc3ccccc3c2=O)cc1 | 12.5 (≈ 32.2 µM) |  | 
7 | COc1ccc(-n2c(/C=C/c3ccco3)nc3ccccc3c2=O)cc1 | 6.25 (≈ 18.1 µM) | < 8 | 
8 | O=c1c2ccccc2nc(/C=C/c2ccc([N+](=O)[O-])o2)n1-c1cccc(O)c1 |  |  | IC90 [4]: 1.02 µg/mL (≈ 2.72 µM); selectivity ratio [5]: > 14.7
9 | NNC(=O)c1ccncc1 [ISONIAZID] | 0.098 (≈ 0.715 µM) |  | 
10 | O=c1c2ccccc2nc(/C=C/c2ccc(F)cc2)n1-c1ccccc1 | 25 (≈ 73 µM) |  | 
11 | O=c1c2ccccc2nc(/C=C/c2ccccc2)n1-c1ccc(Cl)cc1 | 12.5 (≈ 34.8 µM) |  | 
12 | COc1ccc(/C=C/c2nc3ccccc3c(=O)n2-c2ccc(OC)cc2)cc1 | 1.56 (≈ 4.06 µM) | > 32 | 
13 | COc1ccc(-n2c(/C=C/c3ccc(Cl)cc3)nc3ccccc3c2=O)cc1 | 3.12 (≈ 8.04 µM) | < 16 | 
14 | O=c1c2ccccc2nc(/C=C/c2c(O)cccc2O)n1-c1ccccc1 | 6.25 (≈ 17.5 µM) | > 8 | 
15 | O=c1c2ccccc2nc(/C=C/c2ccccc2)n1-c1ccccc1 | 3.12 (≈ 9.63 µM) | > 16 | 
16 | O=c1c2ccccc2nc(/C=C/c2cccs2)n1-c1ccccc1 | 3.12 (≈ 9.46 µM) | < 16 | 
17 | COc1cc(-n2c(/C=C/c3ccc(Cl)cc3)nc3ccccc3c2=O)cc(OC)c1OC | 3.12 (≈ 6.96 µM) | > 16 | 
18 | COc1cc(-n2c(/C=C/c3ccco3)nc3ccccc3c2=O)cc(OC)c1OC | 3.12 (≈ 7.73 µM) | > 16 | 
19 | COc1cc(-n2c(/C=C/c3ccc(SC)cc3)nc3ccccc3c2=O)cc(OC)c1OC | 0.4 (≈ 0.869 µM) | > 125 | 
20 | O=c1c2ccccc2nc(/C=C/c2ccc(Cl)cc2)n1-c1ccc(F)cc1 | 12.5 (≈ 33.2 µM) |  | 
21 | Cc1ccc(-n2c(/C=C/c3ccc(Cl)cc3)nc3ccccc3c2=O)cc1 | 25 (≈ 67.1 µM) |  | 
22 | COc1ccc(/C=C/c2nc3ccccc3c(=O)n2-c2ccc(C)cc2)cc1 | 12.5 (≈ 33.9 µM) |  | 
23 | COc1ccc(/C=C/c2nc3ccccc3c(=O)n2-c2ccc(SC)cc2)cc1 | > 25 |  | 
24 | O=c1c2ccccc2nc(/C=C/c2ccccc2)n1-c1ccc(F)cc1 | 25 (≈ 73 µM) |  | 
25 | O=c1c2ccccc2nc(/C=C/c2ccc(OCc3ccccc3)cc2)n1-c1ccccc1 | 12.5 (≈ 29 µM) |  | 
26 | COc1ccc(/C=C/c2nc3ccccc3c(=O)n2-c2cc(OC)c(OC)c(OC)c2)cc1 | 12.5 (≈ 28.1 µM) |  | 
27 | Cc1ccc(/C=C/c2nc3ccccc3c(=O)n2-c2ccc(C)cc2)cc1 | 3.12 (≈ 8.87 µM) | > 16 | 

Row | SMILES | MIC99 [1] [µg/mL] | selectivity ratio [3] | also measured
28 | COc1cc(-n2c(/C=C/c3ccc(F)cc3)nc3ccccc3c2=O)cc(OC)c1OC | 6.25 (≈ 14.5 µM) | > 8 | 
29 | CC[C@@H](CO)NCCN[C@@H](CC)CO [ETHAMBUTOL] | 1.56 (≈ 7.64 µM) |  | 
30 | CSc1ccc(-n2c(/C=C/c3ccc(OC(C)=O)cc3)nc3ccccc3c2=O)cc1 | 6.25 (≈ 14.6 µM) |  | 
31 | COc1cc(-n2c(/C=C/c3ccccc3)nc3ccccc3c2=O)cc(OC)c1OC | 0.78 (≈ 1.88 µM) | > 64 | 
32 | CSc1ccc(-n2c(/C=C/c3ccc(Cl)cc3)nc3ccccc3c2=O)cc1 | 12.5 (≈ 30.9 µM) |  | 
33 | CSc1ccc(-n2c(/C=C/c3ccc(N(C)C)cc3)nc3ccccc3c2=O)cc1 | 12.5 (≈ 30.2 µM) |  | 
34 | CSc1ccc(-n2c(/C=C/c3ccccc3)nc3ccccc3c2=O)cc1 | 0.78 (≈ 2.11 µM) | > 64 | 
35 | O=c1c2ccccc2nc(/C=C/c2ccc(Cl)cc2)n1-c1ccccc1 | 12.5 (≈ 34.8 µM) |  | 
36 | CO[C@H]1/C=C/O[C@@]2(C)Oc3c(C)c(O)c4c(O)c(c(/C=N/N5CCN(C)CC5)c(O)c4c3C2=O)NC(=O)/C(C)=C\C=C\[C@H](C)[C@H](O)[C@@H](C)[C@@H](O)[C@@H](C)[C@H](OC(C)=O)[C@@H]1C [RIFAMPIN] | 0.197 (≈ 0.239 µM) |  | 
37 | CSc1ccc(/C=C/c2nc3ccccc3c(=O)n2-c2ccccc2)cc1 | 3.12 (≈ 8.44 µM) | < 16 | 
38 | COc1cc(/C=C/c2nc3ccccc3c(=O)n2-c2ccc(SC)cc2)cc(OC)c1OC | > 25 |  | 
39 | O=c1c2ccccc2nc(/C=C/c2ccc(F)cc2)n1-c1ccc(Cl)cc1 | 6.25 (≈ 16.6 µM) | > 8 | 
40 | O=c1c2ccccc2nc(/C=C/c2ccco2)n1-c1ccccc1 | 12.5 (≈ 39.8 µM) |  | 
41 | O=c1c2ccccc2nc(/C=C/c2ccc(F)cc2)n1-c1ccc(F)cc1 | > 25 |  | 
42 | COc1cc(/C=C/c2nc3ccccc3c(=O)n2-c2ccccc2)cc(OC)c1OC | 0.78 (≈ 1.88 µM) | > 64 | 
43 | O=c1c2ccccc2nc(/C=C/c2ccc(Cl)cc2)n1-c1ccc(Cl)cc1 | > 25 |  | 
44 | COc1ccc(/C=C/c2nc3ccccc3c(=O)n2-c2ccccc2)cc1 | 12.5 (≈ 35.3 µM) |  | 
45 | Cc1ccc(/C=C/c2nc3ccccc3c(=O)n2-c2ccc(F)cc2)cc1 | 6.25 (≈ 17.5 µM) | > 8 | 
46 | O=c1c2ccccc2nc(/C=C/c2ccc([N+](=O)[O-])o2)n1CCCO |  |  | IC90 [4]: < 0.1 µg/mL; selectivity ratio [5]: > 150
47 | COc1cc(-n2c(/C=C/c3cccs3)nc3ccccc3c2=O)cc(OC)c1OC | 6.25 (≈ 14.9 µM) | < 8 | 
48 | NC(=O)c1cnccn1 [PYRAZINAMIDE] | 6.25 (≈ 50.8 µM) |  | 
49 | O=c1c2ccccc2nc(/C=C/c2ccc(F)cc2)n1-c1ccc(Br)cc1 | 6.25 (≈ 14.8 µM) |  | 
50 | COc1ccc(-n2c(/C=C/c3cccs3)nc3ccccc3c2=O)cc1 | 1.56 (≈ 4.33 µM) | > 32 | 
51 | COc1ccc(-n2c(/C=C/c3ccccc3)nc3ccccc3c2=O)cc1 | 1.56 (≈ 4.4 µM) | > 32 | 
52 | O=c1c2ccccc2nc(/C=C/c2ccccc2)n1-c1ccc(Br)cc1 | 6.25 (≈ 15.5 µM) | > 8 | 
53 | Cc1ccc(-n2c(/C=C/c3ccc(F)cc3)nc3ccccc3c2=O)cc1 | > 25 |  | 
